Reference: ChEMBL document CHEMBL1122336, “Aromatic amidines: comparison of their ability to block respiratory syncytial virus induced cell fusion and to inhibit plasmin, urokinase, thrombin, and trypsin” (J Med Chem, 1983)

Legend:
HEp-2 [1] = assay: Minimum concentration required for the complete blockage of virus induced cell […]; cytotoxic at 100 uM; assay type: functional, cell-based; settings: Homo sapiens
[2] = biological target: T1, Urokinase-type plasminogen activator (Homo sapiens, UniProt P00749); assay: Inhibition constant against Urokinase
Prothrombin = Prothrombin (Bos taurus, UniProt P00735); assay: Inhibition constant against bovine thrombin
Serine protease 1 = biological target: T2, Serine protease 1 (Bos taurus, UniProt P00760); assay: Inhibition constant against bovine trypsin
T2 sequence (P00760 whole entry): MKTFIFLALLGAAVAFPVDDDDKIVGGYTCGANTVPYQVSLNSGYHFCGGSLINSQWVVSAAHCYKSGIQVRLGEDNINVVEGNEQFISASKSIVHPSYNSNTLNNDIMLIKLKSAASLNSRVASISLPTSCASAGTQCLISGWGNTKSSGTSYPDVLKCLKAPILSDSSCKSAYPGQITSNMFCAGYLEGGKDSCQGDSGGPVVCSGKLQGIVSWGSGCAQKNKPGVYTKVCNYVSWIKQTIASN

Plasminogen = Plasminogen (Homo sapiens, UniProt P00747); assay: Inhibition constant against human plasminogen
Chain of Plasminogen (P00747 97-580 limits assumed): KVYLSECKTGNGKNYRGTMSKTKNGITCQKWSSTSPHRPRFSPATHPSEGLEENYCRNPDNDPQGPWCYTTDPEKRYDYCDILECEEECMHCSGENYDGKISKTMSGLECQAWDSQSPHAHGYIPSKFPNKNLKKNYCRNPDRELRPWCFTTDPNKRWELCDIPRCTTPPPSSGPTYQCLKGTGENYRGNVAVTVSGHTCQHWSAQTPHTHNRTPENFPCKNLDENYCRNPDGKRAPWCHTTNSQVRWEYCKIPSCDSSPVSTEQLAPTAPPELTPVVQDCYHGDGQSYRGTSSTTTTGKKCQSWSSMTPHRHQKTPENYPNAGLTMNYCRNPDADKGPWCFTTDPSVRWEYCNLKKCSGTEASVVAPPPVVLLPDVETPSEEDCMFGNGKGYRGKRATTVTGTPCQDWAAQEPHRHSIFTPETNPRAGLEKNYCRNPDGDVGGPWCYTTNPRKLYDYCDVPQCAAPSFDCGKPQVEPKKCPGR
Chain of Plasminogen (P00747 581-810 limits assumed): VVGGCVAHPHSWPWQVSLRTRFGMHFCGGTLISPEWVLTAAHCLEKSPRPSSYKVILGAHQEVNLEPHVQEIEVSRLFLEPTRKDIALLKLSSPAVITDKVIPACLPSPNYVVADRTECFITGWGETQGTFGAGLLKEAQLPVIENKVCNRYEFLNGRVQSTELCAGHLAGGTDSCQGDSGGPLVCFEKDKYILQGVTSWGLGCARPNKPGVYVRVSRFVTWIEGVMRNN
Summary of the method: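 Amidase assay with plasmin on N-benzoyl-DL-arginine p-nitroanilide (BAPNA), run at pH 7.6 and 37 °C. Ki was derived from a Dixon plot of reciprocal initial velocities against inhibitor concentrations at two substrate levels.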

HEp-2 [3] = assay: Minimum concentration required for the complete blockage of virus induced cell […]; NB means no blockage of cell fusion at the highest concentration where there is cytotoxicity at 100 uM; assay type: functional, cell-based; settings: Homo sapiens
[4] = biological target: T1, Urokinase-type plasminogen activator; assay: Inhibition constant against Urokinase; nonlinear kinetics
Summary of the method: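 Amidase assay with urokinase on the substrate L-pyroglutamylglycyl-L-arginine p-nitroanilide (S-2444), run at pH 8.1 and 37 °C. Ki was read from a Dixon plot: the reciprocal of initial velocity was plotted against inhibitor concentration at two substrate concentrations.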

HEp-2 [5] = assay: Minimum concentration required for the complete blockage of virus induced cell […]; NB means no blockage of cell fusion at the highest concentration where there is cytotoxicity at 10 uM; assay type: functional, cell-based; settings: Homo sapiens
HEp-2 [6] = assay: Minimum concentration required for the complete blockage of virus induced cell division.; assay type: functional, cell-based; settings: Homo sapiens
Summary of the method: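 HEp-2 cells (MEM + 10% FBS, passages 370–376, mycoplasma-free) seeded to ~10^6 cells/well at 72 h; RS virus A2 strain adsorbed at 0.1 MOI for 2 h at 36 °C. Wells rinsed, then given inhibitor at 100, 10, 1.0, 0.5 or 0.1 in MEM with 2% FBS and 1% Me2SO. Fusion blockage and toxicity scored at 72 h.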

SMILES	Ki [2]	Ki (Prothrombin)	Ki (Serine protease 1)	Ki (Plasminogen)	Ki [4]	Concentration (HEp-2 [1])	Concentration (HEp-2 [3])	Concentration (HEp-2 [5])	Concentration (HEp-2 [6])
N=C(N)c1ccc2[nH]c(Oc3ccc(-c4nc5cc(C(=N)N)ccc5[nH]4)cc3)nc2c1		3.94 µM	4.67 µM	~200 µM	nonlinear kinectics		Cytotoxic		
N=C(N)c1ccc(OCCCCOc2ccc(-c3nc4cc(C(=N)N)ccc4[nH]3)cc2)cc1								Cytotoxic	
Cn1ccc2cc(C(=N)N)ccc21	196 µM	35.2 µM	85.3 µM	> 1000 µM					
N=C(N)c1ccc2c(ccn2Cc2ccccc2)c1	191 µM	20.1 µM	15.4 µM	844 µM			Cytotoxic		
N=C(N)c1ccc2c(ccn2Cc2cccc([N+](=O)[O-])c2)c1		6.39 µM	7.77 µM	> 100 µM		10 µM			
CC(=O)c1c[nH]c2cc(C(=N)N)ccc12	> 100 µM	1890 µM	> 1000 µM	> 1000 µM			Cytotoxic		
N=C(N)c1ccc2c(C(=O)c3ccccc3)c[nH]c2c1	267 µM	176 µM	> 100 µM	> 200 µM			Cytotoxic		
N=C(N)c1ccc2c(C(=O)C(F)(F)F)c[nH]c2c1	> 100 µM	1510 µM	> 1000 µM	> 1000 µM			Cytotoxic		
N=C(N)c1ccc2c(ccn2Cc2ccc([N+](=O)[O-])cc2N)c1	40 µM	4.8 µM	5.31 µM	100 µM		10 µM			
N=C(N)c1ccc2nc(Cc3nc4ccc(C(=N)N)cc4[nH]3)[nH]c2c1				2.65 µM					0.5 µM
N=C(N)c1ccc(Cn2ccc3cc([N+](=O)[O-])ccc32)cc1	> 200 µM	164 µM	3.44 µM	> 400 µM			Cytotoxic		
N=C(N)c1ccc2c(ccn2Cc2cccc(N)c2)c1		15.4 µM	16.8 µM	164 µM			Cytotoxic		
N=C(N)c1ccc(Cn2ccc3ccccc32)cc1		13.1 µM		111 µM		1 µM			
N=C(N)c1ccc2[nH]ccc2c1	131 µM	7.68 µM	29.1 µM	112 µM					
N=C(N)c1ccc(OCCOc2ccc(-c3nc4cc(C(=N)N)ccc4[nH]3)cc2)cc1						10 µM			
N=C(N)c1ccc(OCCCOc2ccc(-c3nc4cc(C(=N)N)ccc4[nH]3)cc2)cc1						10 µM			
CCn1ccc2cc(C(=N)N)ccc21	280 µM	42.8 µM	137 µM	> 400 µM		10 µM			
N=C(N)c1ccc(Cn2ccc3cc(C(=N)N)ccc32)c(Cl)c1		47.8 µM	5.31 µM	> 700 µM		10 µM			

Continued by falling Ki (Plasminogen), values first:

Ki [2]	Ki (Prothrombin)	Ki (Serine protease 1)	Ki (Plasminogen)	Ki [4]	SMILES	Concentration (HEp-2 [1])	Concentration (HEp-2 [3])	Concentration (HEp-2 [5])	Concentration (HEp-2 [6])
	22.4 µM	8.29 µM	65.6 µM		N=C(N)c1cccc(Cn2ccc3cc(C(=N)N)ccc32)c1	10 µM			
40.3 µM	55 µM	15.3 µM	61.5 µM		CCC(=O)c1cc2ccc(C(=N)N)cc2[nH]1		Cytotoxic		
	24.8 µM	3.18 µM	60 µM		N=C(N)c1ccc(Cn2ccc3cc(C(=N)N)ccc32)cc1	10 µM			
10.6 µM	> 1000 µM	25.5 µM	43 µM		N=C(N)c1ccc2c(C=O)c[nH]c2c1				
17.8 µM			8.19 µM		N=C(N)c1ccc(OCCCOc2ccc(-c3nc4ccc(C(=N)N)cc4[nH]3)cc2)cc1				
4.47 µM			8.18 µM		N=C(N)c1ccc(OCCCCOc2ccc(-c3nc4ccc(C(=N)N)cc4[nH]3)cc2)cc1				
12 µM			3.9 µM		N=C(N)c1ccc(OCCOc2ccc(-c3nc4ccc(C(=N)N)cc4[nH]3)cc2)cc1				
8 µM			3.83 µM		N=C(N)c1ccc(OCCCCCOc2ccc(-c3nc4cc(C(=N)N)ccc4[nH]3)cc2)cc1			Cytotoxic	
9.96 µM	11.1 µM	3.2 µM	2.93 µM		N=C(N)c1ccc2c(ccn2CCCCn2ccc3cc(C(=N)N)ccc32)c1	10 µM			
